The values below come from PMC10448692 (ACS Omega, 2023).

One series deals with DNA (PDB ID: 1BNA). To be noted: reported docking; cited from earlier work.
A short description of series [1]: Lipophilicity by shake flask, n-octanol/water partition. The series is classed as physicochemical. The note with it: room temperature. The method, boiled down: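 Shake-flask method. Each compound was added separately to n-octanol and to double-distilled water and shaken 24 h at room temperature to saturate each phase. Undissolved solid was removed by centrifugation or filtration, and the saturated solution was evaporated to dryness. Residue weight gave solubility, from which logS and logP were computed.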

In the case of `O=C(O)CNC1CCCCC1` [CHgly, cyclohexyl glycine], the “docking energy with DNA” value with DNA (PDB ID: 1BNA) is -5.71 kcal/mol.
For `NCC(=O)O` [gly, Glycine], the “experimental logP” value is given as −2.7 in series [1] and “–2.76” in series [1] (listed as Gly).
